{
  "source": "ChEMBL document CHEMBL1154676",
  "about": "“Synthetic mRNA splicing modulator compounds with in vivo antitumor activity” (J Med Chem, 2009)",
  "key": {"ACHN": {"test_system": "ACHN", "test": "Growth inhibition of human ACHN cells by sulforhodamine B assay", "assay_type": "functional"}, "MV4-11": {"test_system": "MV4-11", "test": "Cytotoxicity against human MV4-11 cells after 72 hrs by XTT assay", "assay_type": "functional, cell-based", "conditions": "MV4-11, 72 h", "summary_of_the_method": "(§1)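 Cells grown at 37 °C, 5% CO2; HFF in DMEM with 10% FBS, PrEC in prostate epithelial growth medium. Adherent lines seeded overnight, suspension lines same day; compounds diluted from DMSO stocks into media at various final concentrations, 72 h exposure. XTT reagent added 4 h, absorbance 490 nm (reference 690 nm). Growth as % of vehicle; IC50 from sigmoidal dose-response fit; mean ± SEM, three independent experiments.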"}, "Mus musculus [1]": {"test_system": "Mus musculus", "test": "Toxicity in NOD/SCID mouse assessed as blood urea nitrogen level at 5 to 50 mg/kg, iv and po for 5 days", "assay_type": "organism-based", "design": "dose 5-50 mg/kg, route oral", "conditions": "in vivo, 120 h"}, "MIA PaCa-2": {"test_system": "MIA PaCa-2", "test": "Cytotoxicity against human MIAPaCa2 cells after 72 hrs by XTT assay", "assay_type": "functional, cell-based", "conditions": "MIA PaCa-2, 72 h", "summary_of_the_method": "as §1"}, "[2]": {"test": "Cytotoxicity against human SJ-GBM2 cells after 72 hrs by XTT assay", "assay_type": "functional, cell-based", "summary_of_the_method": "as §1"}, "SNB-75": {"test_system": "SNB-75", "test": "Growth inhibition of human SNB75 cells by sulforhodamine B assay", "assay_type": "functional"}, "OVCAR-4": {"test_system": "OVCAR-4", "test": "Growth inhibition of human OVCAR4 cells by sulforhodamine B assay", "assay_type": "functional"}, "[3]": {"test": "Cytotoxicity against human BT-3 cells after 72 hrs by XTT assay", "assay_type": "functional, cell-based", "conditions": "BT-3, 72 h", "summary_of_the_method": "as §1"}, "Mus musculus [4]": {"test_system": "Mus musculus", "test": "Toxicity in NOD/SCID mouse assessed as albumin level at 5 to 50 mg/kg, iv and po for 5 days", "assay_type": "organism-based", "design": "dose 5-50 mg/kg, route oral", "conditions": "in vivo, 120 h"}, "[5]": {"test": "Cytotoxicity against human JeKo1 cells after 72 hrs by XTT assay", "assay_type": "functional, cell-based", "conditions": "JeKo-1, 72 h", "summary_of_the_method": "as §1"}, "TK-10": {"test_system": "TK-10", "test": "Growth inhibition of human TK10 cells by sulforhodamine B assay", "assay_type": "functional"}, "NCI/ADR-RES": {"test_system": "NCI/ADR-RES", "test": "Growth inhibition of human NCI/ADR-RES cells by sulforhodamine B assay", "assay_type": "functional"}, "COLO 205": {"test_system": "COLO 205", "test": "Growth inhibition of human COLO205 cells by sulforhodamine B assay", "assay_type": "functional"}, "Mus musculus [6]": {"test_system": "Mus musculus", "test": "Toxicity in NOD/SCID mouse assessed as total necropsies at 5 to 50 mg/kg, […] for 5 days", "assay_type": "organism-based", "design": "dose 5-50 mg/kg", "conditions": "in vivo, po, 120 h"}, "IGROV-1": {"test_system": "IGROV-1", "test": "Growth inhibition of human IGROV1 cells by sulforhodamine B assay", "assay_type": "functional"}, "Mus musculus [7]": {"test_system": "Mus musculus", "test": "Toxicity in NOD/SCID mouse assessed as alanine aminotransferase level at 5 to 50 mg/kg, […] for 5 days", "assay_type": "organism-based", "design": "dose 5-50 mg/kg, route oral", "conditions": "in vivo, po, 120 h"}, "EKVX": {"test_system": "EKVX", "test": "Growth inhibition of human EKVX cells by sulforhodamine B assay", "assay_type": "functional"}, "Mus musculus [8]": {"test_system": "Mus musculus", "test": "Toxicity in NOD/SCID mouse assessed as change in alkaline phosphatase level at 5 to 50 mg/kg, iv and po for 5 days", "assay_type": "organism-based", "design": "dose 5-50 mg/kg, route oral", "conditions": "in vivo, 120 h"}, "SW-620": {"test_system": "SW-620", "test": "Growth inhibition of human SW620 cells by sulforhodamine B assay", "assay_type": "functional"}, "HT-29": {"test_system": "HT-29", "test": "Growth inhibition of human HT-29 cells by sulforhodamine B assay", "assay_type": "functional"}, "A549": {"test_system": "A549", "test": "Growth inhibition of human A549 cells by sulforhodamine B assay", "assay_type": "functional"}, "Mus musculus [9]": {"test_system": "Mus musculus", "test": "Toxicity in NOD/SCID mouse assessed as potassium level at 5 to 50 mg/kg, […]", "assay_type": "organism-based", "design": "dose 5-50 mg/kg, route oral", "conditions": "in vivo, po, 120 h"}, "Mus musculus [10]": {"test_system": "Mus musculus", "test": "Toxicity in NOD/SCID mouse assessed as amylase level at 5 to 50 mg/kg, iv and po for 5 days", "assay_type": "organism-based", "design": "dose 5-50 mg/kg, route oral", "conditions": "in vivo, 120 h"}, "SK-MEL-28": {"test_system": "SK-MEL-28", "test": "Growth inhibition of human SK-MEL-28 cells by sulforhodamine B assay", "assay_type": "functional"}, "Mus musculus [11]": {"test_system": "Mus musculus", "test": "Toxicity in NOD/SCID mouse assessed as anemia at 5 to 50 mg/kg, iv and po for 5 days", "assay_type": "organism-based", "design": "dose 5-50 mg/kg, route oral", "conditions": "in vivo, 120 h"}, "[12]": {"test": "Cytotoxicity against human NB1643 cells after 72 hrs by XTT assay", "assay_type": "functional, cell-based", "conditions": "NB-1643, 72 h", "summary_of_the_method": "as §1"}, "[13]": {"conditions": "read-out: Log10GI50 (converted)"}, "[14]": {"conditions": "read-out: Log10LC50 (converted)"}},
  "data": [
    {"smiles": "CC(/C=C/[C@@H]1C[C@]2(CO2)CC(C)(C)O1)=C\\C[C@H]1CC[C@@H](NC(=O)/C=C\\[C@H](C)OC(=O)C(C)C)CC1", "values": [
      {"measurement": "GI50", "setting": "ACHN; [13]", "value": 537, "unit": "nM"},
      {"measurement": "CC50", "setting": "ACHN; [14]", "value": "> 100000", "unit": "nM"},
      {"measurement": "TGI", "setting": "ACHN; read-out: Log10TGI (converted)", "value": 75900, "unit": "nM"},
      {"measurement": "IC50", "setting": "MV4-11", "value": 300, "unit": "nM"},
      {"measurement": "Activity", "setting": "Mus musculus [1]", "value": "Non-toxic"},
      {"measurement": "IC50", "setting": "MIA PaCa-2", "value": 1200, "unit": "nM"},
      {"measurement": "IC50", "setting": "[2]", "value": 900, "unit": "nM"},
      {"measurement": "GI50", "setting": "SNB-75; [13]", "value": 5370, "unit": "nM"},
      {"measurement": "CC50", "setting": "SNB-75; [14]", "value": "> 100000", "unit": "nM"},
      {"measurement": "TGI", "setting": "SNB-75; read-out: Log10TGI (converted)", "value": "> 100000", "unit": "nM"},
      {"measurement": "GI50", "setting": "OVCAR-4; [13]", "value": 1510, "unit": "nM"},
      {"measurement": "CC50", "setting": "OVCAR-4; [14]", "value": "> 100000", "unit": "nM"},
      {"measurement": "TGI", "setting": "OVCAR-4; read-out: Log10TGI (converted)", "value": "> 100000", "unit": "nM"},
      {"measurement": "IC50", "setting": "[3]", "value": 4410, "unit": "nM"},
      {"measurement": "Activity", "setting": "Mus musculus [4]", "value": "Non-toxic"},
      {"measurement": "IC50", "setting": "[5]", "value": 120, "unit": "nM"},
      {"measurement": "GI50", "setting": "TK-10; [13]", "value": 457, "unit": "nM"},
      {"measurement": "CC50", "setting": "TK-10; [14]", "value": "> 100000", "unit": "nM"},
      {"measurement": "TGI", "setting": "TK-10; read-out: Log10TGI (converted)", "value": 7940, "unit": "nM"},
      {"measurement": "GI50", "setting": "NCI/ADR-RES; [13]", "value": 501, "unit": "nM"},
      {"measurement": "CC50", "setting": "NCI/ADR-RES; [14]", "value": "> 100000", "unit": "nM"},
      {"measurement": "TGI", "setting": "NCI/ADR-RES; read-out: Log10TGI (converted)", "value": "> 100000", "unit": "nM"},
      {"measurement": "GI50", "setting": "COLO 205; [13]", "value": 263, "unit": "nM"},
      {"measurement": "CC50", "setting": "COLO 205; [14]", "value": "> 100000", "unit": "nM"},
      {"measurement": "TGI", "setting": "COLO 205; read-out: Log10TGI (converted)", "value": 1120, "unit": "nM"},
      {"measurement": "Activity", "setting": "Mus musculus [6]", "value": "Non-toxic"},
      {"measurement": "GI50", "setting": "IGROV-1; [13]", "value": 851, "unit": "nM"},
      {"measurement": "CC50", "setting": "IGROV-1; [14]", "value": "> 100000", "unit": "nM"},
      {"measurement": "TGI", "setting": "IGROV-1; read-out: Log10TGI (converted)", "value": "> 100000", "unit": "nM"},
      {"measurement": "Activity", "setting": "Mus musculus [7]", "value": "Non-toxic"},
      {"measurement": "GI50", "setting": "EKVX; [13]", "value": 676, "unit": "nM"},
      {"measurement": "CC50", "setting": "EKVX; [14]", "value": "> 100000", "unit": "nM"},
      {"measurement": "TGI", "setting": "EKVX; read-out: Log10TGI (converted)", "value": 12900, "unit": "nM"},
      {"measurement": "Activity", "setting": "Mus musculus [8]", "value": "Non-toxic"},
      {"measurement": "GI50", "setting": "SW-620; [13]", "value": 81.3, "unit": "nM"},
      {"measurement": "CC50", "setting": "SW-620; [14]", "value": "> 100000", "unit": "nM"},
      {"measurement": "TGI", "setting": "SW-620; read-out: Log10TGI (converted)", "value": 12900, "unit": "nM"},
      {"measurement": "GI50", "setting": "HT-29; [13]", "value": 191, "unit": "nM"},
      {"measurement": "CC50", "setting": "HT-29; [14]", "value": "> 100000", "unit": "nM"},
      {"measurement": "TGI", "setting": "HT-29; read-out: Log10TGI (converted)", "value": 10000, "unit": "nM"},
      {"measurement": "GI50", "setting": "A549; [13]", "value": 912, "unit": "nM"},
      {"measurement": "CC50", "setting": "A549; [14]", "value": "> 100000", "unit": "nM"},
      {"measurement": "TGI", "setting": "A549; read-out: Log10TGI (converted)", "value": "> 100000", "unit": "nM"},
      {"measurement": "Activity", "setting": "Mus musculus [9]", "value": "Non-toxic"},
      {"measurement": "Activity", "setting": "Mus musculus [10]", "value": "Non-toxic"},
      {"measurement": "GI50", "setting": "SK-MEL-28; [13]", "value": 324, "unit": "nM"},
      {"measurement": "CC50", "setting": "SK-MEL-28; [14]", "value": "> 100000", "unit": "nM"},
      {"measurement": "TGI", "setting": "SK-MEL-28; read-out: Log10TGI (converted)", "value": 6460, "unit": "nM"},
      {"measurement": "Activity", "setting": "Mus musculus [11]", "value": "Non-toxic"},
      {"measurement": "IC50", "setting": "[12]", "value": 230, "unit": "nM"}
    ]}
  ]
}
